Experimental data taken from ChEMBL document CHEMBL4002590, “Design and Synthesis of a Pan-Janus Kinase Inhibitor Clinical Candidate (PF-06263276) Suitable for Inhaled and Topical Delivery for the Treatment of Inflammatory Diseases of the Lungs and Skin” (J Med Chem, 2017).
The source made the active and inactive calls. The rule behind the calls is not given here.

Key:
[1] = molecular target: T1, Janus Kinase (JAK) (Homo sapiens, UniProt P52333+P23458+O60674+P29597); experiment: Inhibition of JAK in human PBMC assessed as reduction in human recombinant IL-2/mouse anti-human CD3 stimulated IFNgamma production preincubated for 1 hr followed by IL2/CD3 stimulation measured after 18 hrs by ELISA
T1 sequence (O60674 whole entry, looked up, one chain of several): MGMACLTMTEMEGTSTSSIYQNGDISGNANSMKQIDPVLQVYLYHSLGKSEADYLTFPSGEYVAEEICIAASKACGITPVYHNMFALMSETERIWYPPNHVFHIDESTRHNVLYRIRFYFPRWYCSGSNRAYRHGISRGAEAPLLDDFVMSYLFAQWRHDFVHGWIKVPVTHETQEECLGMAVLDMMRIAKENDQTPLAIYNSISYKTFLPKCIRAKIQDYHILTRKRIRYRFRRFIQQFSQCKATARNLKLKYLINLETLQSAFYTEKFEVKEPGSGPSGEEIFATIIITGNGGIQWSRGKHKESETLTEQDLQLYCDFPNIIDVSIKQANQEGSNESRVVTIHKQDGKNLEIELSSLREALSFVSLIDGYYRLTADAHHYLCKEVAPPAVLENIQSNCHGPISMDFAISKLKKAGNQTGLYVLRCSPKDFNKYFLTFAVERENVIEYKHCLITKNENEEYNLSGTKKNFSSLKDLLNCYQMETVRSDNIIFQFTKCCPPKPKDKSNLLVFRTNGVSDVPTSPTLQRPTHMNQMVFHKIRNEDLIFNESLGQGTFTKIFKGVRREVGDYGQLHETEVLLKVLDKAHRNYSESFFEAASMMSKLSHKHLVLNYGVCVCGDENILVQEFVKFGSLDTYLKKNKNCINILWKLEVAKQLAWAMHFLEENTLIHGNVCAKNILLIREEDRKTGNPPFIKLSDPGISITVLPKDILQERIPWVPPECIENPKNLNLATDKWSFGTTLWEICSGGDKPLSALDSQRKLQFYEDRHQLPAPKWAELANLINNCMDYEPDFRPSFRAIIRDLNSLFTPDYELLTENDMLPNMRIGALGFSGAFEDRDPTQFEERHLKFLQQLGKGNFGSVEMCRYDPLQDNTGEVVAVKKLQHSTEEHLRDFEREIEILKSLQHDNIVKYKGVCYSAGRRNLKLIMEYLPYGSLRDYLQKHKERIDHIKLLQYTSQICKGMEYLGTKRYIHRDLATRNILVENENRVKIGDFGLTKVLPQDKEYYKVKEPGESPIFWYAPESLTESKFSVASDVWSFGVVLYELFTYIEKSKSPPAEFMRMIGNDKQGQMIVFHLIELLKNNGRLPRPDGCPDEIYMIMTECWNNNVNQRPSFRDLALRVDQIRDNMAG
T1 sequence (P23458 whole entry, looked up, one chain of several): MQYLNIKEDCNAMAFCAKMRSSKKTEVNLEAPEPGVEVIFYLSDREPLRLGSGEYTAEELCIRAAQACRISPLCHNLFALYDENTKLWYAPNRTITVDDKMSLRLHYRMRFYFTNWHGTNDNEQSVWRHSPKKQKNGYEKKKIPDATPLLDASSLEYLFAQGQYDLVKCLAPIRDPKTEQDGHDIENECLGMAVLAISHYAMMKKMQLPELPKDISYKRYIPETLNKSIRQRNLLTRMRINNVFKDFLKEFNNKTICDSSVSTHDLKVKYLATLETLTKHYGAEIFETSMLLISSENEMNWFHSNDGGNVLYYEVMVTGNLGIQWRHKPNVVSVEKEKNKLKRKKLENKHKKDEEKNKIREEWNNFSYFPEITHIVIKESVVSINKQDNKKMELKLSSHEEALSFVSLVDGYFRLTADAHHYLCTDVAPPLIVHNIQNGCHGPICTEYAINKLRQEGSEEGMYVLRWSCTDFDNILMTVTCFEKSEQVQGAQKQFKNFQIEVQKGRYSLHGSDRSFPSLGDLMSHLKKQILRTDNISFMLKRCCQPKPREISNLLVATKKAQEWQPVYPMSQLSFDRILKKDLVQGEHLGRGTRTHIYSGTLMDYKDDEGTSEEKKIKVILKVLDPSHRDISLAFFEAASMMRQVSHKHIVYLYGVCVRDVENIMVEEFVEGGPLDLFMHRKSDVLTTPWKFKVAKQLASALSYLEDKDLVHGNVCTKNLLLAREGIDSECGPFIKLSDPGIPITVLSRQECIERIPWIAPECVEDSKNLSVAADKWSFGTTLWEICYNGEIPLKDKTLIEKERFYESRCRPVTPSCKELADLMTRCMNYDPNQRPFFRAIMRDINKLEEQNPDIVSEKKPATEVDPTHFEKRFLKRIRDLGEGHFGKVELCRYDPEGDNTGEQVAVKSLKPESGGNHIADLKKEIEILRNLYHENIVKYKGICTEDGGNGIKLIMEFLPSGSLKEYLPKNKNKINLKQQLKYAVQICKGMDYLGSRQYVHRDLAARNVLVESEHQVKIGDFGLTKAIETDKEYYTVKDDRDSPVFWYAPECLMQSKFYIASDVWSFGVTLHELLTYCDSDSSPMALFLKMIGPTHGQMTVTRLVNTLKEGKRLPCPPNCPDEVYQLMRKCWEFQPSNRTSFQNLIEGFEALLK
T1 sequence (P29597 whole entry, looked up, one chain of several): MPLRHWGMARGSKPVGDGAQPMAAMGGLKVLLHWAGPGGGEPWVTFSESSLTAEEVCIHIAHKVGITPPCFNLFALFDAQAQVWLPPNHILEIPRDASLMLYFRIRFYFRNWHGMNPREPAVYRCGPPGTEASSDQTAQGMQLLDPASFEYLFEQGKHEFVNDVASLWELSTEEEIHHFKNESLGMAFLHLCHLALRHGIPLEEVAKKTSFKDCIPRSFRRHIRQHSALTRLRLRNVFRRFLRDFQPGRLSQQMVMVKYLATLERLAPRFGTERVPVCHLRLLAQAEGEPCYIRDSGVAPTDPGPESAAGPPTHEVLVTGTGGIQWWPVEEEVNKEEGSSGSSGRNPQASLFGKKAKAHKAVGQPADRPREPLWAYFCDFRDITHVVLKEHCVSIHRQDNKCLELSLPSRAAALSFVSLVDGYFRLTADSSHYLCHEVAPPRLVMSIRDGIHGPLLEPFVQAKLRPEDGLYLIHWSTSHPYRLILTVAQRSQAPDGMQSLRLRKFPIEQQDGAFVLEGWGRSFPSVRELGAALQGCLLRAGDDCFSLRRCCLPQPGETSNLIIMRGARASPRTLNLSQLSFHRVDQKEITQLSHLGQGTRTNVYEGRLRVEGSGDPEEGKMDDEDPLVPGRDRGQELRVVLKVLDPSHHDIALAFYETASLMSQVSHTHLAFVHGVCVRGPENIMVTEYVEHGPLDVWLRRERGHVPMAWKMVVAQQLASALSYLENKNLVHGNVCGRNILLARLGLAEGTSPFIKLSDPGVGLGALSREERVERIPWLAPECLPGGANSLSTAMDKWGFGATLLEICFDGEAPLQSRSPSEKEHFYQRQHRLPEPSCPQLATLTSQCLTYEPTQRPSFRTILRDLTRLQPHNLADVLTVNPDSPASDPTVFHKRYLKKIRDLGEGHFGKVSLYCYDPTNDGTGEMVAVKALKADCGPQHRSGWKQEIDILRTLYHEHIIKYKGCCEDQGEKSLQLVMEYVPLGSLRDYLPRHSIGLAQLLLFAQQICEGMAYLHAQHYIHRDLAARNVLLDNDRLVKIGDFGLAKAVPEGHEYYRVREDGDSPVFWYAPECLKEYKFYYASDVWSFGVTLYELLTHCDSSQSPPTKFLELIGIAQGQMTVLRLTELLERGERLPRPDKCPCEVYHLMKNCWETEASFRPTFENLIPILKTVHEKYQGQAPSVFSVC
Method in brief: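 Primary PBMCs stimulated with IL-2; inhibition of IFNγ release measured. IC50 values are geometric means of at least three determinations.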

[2] = test system: Liver; experiment: Metabolic stability in human liver microsomes assessed per mg protein; assay type: ADME, microsome
Method in brief: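 Metabolic stability measured as turnover in human liver microsomes.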

[3] = Drug metabolism in human liver microsomes assessed as UGT-mediated compound glucuronidation per mg protein in presence of microsomal activator Brij58 and cofactor UDPGA; assay type: ADME
Method in brief: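 Human liver microsomes supplemented with the activator Brij58 and cofactor UDPGA, NADPH omitted, to measure phase II glucuronidation turnover.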

[4] = molecular target: Tyrosine-protein kinase JAK2 (Homo sapiens, UniProt O60674); experiment: Inhibition of GST tagged human recombinant JAK2 catalytic domain expressed in baculovirus using peptide substrate preincubated for 60 mins followed by substrate addition and measured after 60 mins by microfluidic assay
Tyrosine-protein kinase JAK2, sequence (O60674 whole entry, the tested form may be a part): as the sequence (O60674 whole entry, looked up, one chain of several) above
Method in brief: (§1)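 Caliper microfluidic assay of peptide-substrate phosphorylation by the relevant JAK enzyme, run at 1 mM ATP; IC50 values are geometric means of at least three determinations.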

[5] = molecular target: Tyrosine-protein kinase JAK1 (Homo sapiens, UniProt P23458); experiment: Inhibition of GST tagged human recombinant JAK1 catalytic domain expressed in baculovirus using peptide substrate preincubated for 60 mins followed by substrate addition and measured after 60 mins by microfluidic assay
Tyrosine-protein kinase JAK1, sequence (P23458 whole entry, the tested form may be a part): as the sequence (P23458 whole entry, looked up, one chain of several) above

[6] = molecular target: Non-receptor tyrosine-protein kinase TYK2 (Homo sapiens, UniProt P29597); experiment: Inhibition of Tyk2 (unknown origin) using peptide substrate preincubated for 60 mins followed by substrate addition and measured after 60 mins by microfluidic assay; method in brief: as §1
Non-receptor tyrosine-protein kinase TYK2, sequence (P29597 whole entry, the tested form may be a part): as the sequence (P29597 whole entry, looked up, one chain of several) above

[7] = molecular target: T2, Tyrosine-protein kinase JAK3 (Homo sapiens, UniProt P52333); experiment: Inhibition of GST tagged human recombinant JAK3 catalytic domain expressed in baculovirus using peptide substrate preincubated for 60 mins followed by substrate addition and measured after 60 mins by microfluidic assay; method in brief: as §1
T2 sequence (P52333 whole entry): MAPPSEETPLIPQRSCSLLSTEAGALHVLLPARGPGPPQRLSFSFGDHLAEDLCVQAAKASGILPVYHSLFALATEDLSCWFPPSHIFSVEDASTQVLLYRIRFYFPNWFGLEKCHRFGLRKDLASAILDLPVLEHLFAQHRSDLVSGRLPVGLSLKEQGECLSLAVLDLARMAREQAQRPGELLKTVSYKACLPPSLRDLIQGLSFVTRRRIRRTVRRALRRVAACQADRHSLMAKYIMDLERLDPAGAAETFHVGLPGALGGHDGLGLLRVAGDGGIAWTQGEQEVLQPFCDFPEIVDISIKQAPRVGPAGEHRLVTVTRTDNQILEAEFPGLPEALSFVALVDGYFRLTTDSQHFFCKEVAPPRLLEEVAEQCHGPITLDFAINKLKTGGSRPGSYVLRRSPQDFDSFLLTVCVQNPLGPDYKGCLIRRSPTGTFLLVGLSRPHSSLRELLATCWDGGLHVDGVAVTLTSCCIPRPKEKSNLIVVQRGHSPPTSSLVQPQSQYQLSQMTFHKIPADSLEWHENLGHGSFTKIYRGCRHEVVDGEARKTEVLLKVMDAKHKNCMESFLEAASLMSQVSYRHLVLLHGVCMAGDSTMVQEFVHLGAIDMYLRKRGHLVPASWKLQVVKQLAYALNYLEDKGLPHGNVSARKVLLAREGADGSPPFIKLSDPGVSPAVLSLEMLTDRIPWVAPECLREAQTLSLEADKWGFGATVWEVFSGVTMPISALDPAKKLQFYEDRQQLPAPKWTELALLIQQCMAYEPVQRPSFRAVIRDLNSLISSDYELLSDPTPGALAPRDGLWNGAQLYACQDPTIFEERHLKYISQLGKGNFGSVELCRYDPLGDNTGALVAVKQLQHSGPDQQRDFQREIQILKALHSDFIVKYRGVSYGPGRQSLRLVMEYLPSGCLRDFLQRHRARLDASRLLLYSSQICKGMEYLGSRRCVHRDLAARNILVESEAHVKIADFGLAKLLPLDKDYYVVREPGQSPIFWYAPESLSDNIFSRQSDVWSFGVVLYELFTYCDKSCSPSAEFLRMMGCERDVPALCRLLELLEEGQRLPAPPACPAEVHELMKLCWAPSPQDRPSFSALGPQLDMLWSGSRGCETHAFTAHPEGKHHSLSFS

[8] = Thermodynamic solubility of the compound in pH 7.4 water buffer using crystalline solid sample; assay type: physicochemical; conditions: read-out: Therm_solubility
Method in brief: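 Thermodynamic solubility measured from crystalline solid in water buffered at pH 7.4.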

[9] = molecular target: T1, Janus Kinase (JAK)
[10] = organism: Homo sapiens; experiment: Selectivity ratio of IC50 for GST tagged human recombinant JAK3 catalytic domain expressed in baculovirus to IC50 for GST tagged human recombinant JAK1 catalytic domain expressed in baculovirus
Method in brief: (§2)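 Both IC50s come from the same microfluidic mobility-shift (Caliper) assay with 1 mM ATP. The read-out is inhibition of phosphorylation of a peptide substrate by JAK1, JAK2 or JAK3. Each IC50 is a geometric mean of at least three determinations.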

[11] = organism: Homo sapiens; experiment: Selectivity ratio of IC50 for GST tagged human recombinant JAK2 catalytic domain expressed in baculovirus to IC50 for GST tagged human recombinant JAK1 catalytic domain expressed in baculovirus; method in brief: as §2
[12] = molecular target: T1, Janus Kinase (JAK); experiment: Inhibition of JAK in human PBMC assessed as reduction in human recombinant IL-2/ mouse anti-human CD3 stimulated STAT5 phosphorylation at tyrosine residue preincubated for 1 hr followed by IL2/CD3 stimulation after 30 mins by immunofluorescence assay
[13] = molecular target: T1, Janus Kinase (JAK); experiment: Inhibition of JAK in human PBMC assessed as reduction in human recombinant IL-2/ mouse anti-human CD3 stimulated STAT5 phosphorylation at tyrosine residue at 10-fold IC50 preincubated for 1 hr followed by compound washout and subsequent IL2/CD3 stimulation measured after 30 mins by immunofluorescence assay
Method in brief: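 PBMC wash-out format: cells exposed to compound for 1 h at 10-fold IC50, washed extensively, then pSTAT5 response to IL-2 stimulation followed over time to give a recovery T1/2.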

[14] = molecular target: T3, Tyrosine-protein kinase JAK3 (Homo sapiens) (UniProt P52333); experiment: Inhibition of GST tagged human recombinant JAK3 catalytic domain expressed in baculovirus assessed as time taken for inhibition to reverse by 50% by dilution recovery based microfluidic mobility shift assay
T3 sequence (whole entry): T2 sequence (P52333 whole entry)
Method in brief: (§3)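 JAK3 inhibition kinetics measured by continuous dilution-recovery in a microfluidic mobility shift format; offset rate (min−1) converted to a recovery T1/2.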

[15] = molecular target: T3, Tyrosine-protein kinase JAK3 (Homo sapiens); experiment: Inhibition of GST tagged human recombinant JAK3 catalytic domain expressed in baculovirus assessed as offset rate by dilution recovery based microfluidic mobility shift assay; method in brief: as §3
[16] = Aqueous solubility of the compound; assay type: physicochemical; conditions: buffer
[17] = molecular target: Mitogen-activated protein kinase kinase kinase kinase 4 (Homo sapiens) (UniProt O95819); experiment: Inhibition of MAP4K4 (unknown origin) at 1 uM relative to control
Mitogen-activated protein kinase kinase kinase kinase 4 (Homo sapiens), sequence (O95819 2-1239 limits assumed): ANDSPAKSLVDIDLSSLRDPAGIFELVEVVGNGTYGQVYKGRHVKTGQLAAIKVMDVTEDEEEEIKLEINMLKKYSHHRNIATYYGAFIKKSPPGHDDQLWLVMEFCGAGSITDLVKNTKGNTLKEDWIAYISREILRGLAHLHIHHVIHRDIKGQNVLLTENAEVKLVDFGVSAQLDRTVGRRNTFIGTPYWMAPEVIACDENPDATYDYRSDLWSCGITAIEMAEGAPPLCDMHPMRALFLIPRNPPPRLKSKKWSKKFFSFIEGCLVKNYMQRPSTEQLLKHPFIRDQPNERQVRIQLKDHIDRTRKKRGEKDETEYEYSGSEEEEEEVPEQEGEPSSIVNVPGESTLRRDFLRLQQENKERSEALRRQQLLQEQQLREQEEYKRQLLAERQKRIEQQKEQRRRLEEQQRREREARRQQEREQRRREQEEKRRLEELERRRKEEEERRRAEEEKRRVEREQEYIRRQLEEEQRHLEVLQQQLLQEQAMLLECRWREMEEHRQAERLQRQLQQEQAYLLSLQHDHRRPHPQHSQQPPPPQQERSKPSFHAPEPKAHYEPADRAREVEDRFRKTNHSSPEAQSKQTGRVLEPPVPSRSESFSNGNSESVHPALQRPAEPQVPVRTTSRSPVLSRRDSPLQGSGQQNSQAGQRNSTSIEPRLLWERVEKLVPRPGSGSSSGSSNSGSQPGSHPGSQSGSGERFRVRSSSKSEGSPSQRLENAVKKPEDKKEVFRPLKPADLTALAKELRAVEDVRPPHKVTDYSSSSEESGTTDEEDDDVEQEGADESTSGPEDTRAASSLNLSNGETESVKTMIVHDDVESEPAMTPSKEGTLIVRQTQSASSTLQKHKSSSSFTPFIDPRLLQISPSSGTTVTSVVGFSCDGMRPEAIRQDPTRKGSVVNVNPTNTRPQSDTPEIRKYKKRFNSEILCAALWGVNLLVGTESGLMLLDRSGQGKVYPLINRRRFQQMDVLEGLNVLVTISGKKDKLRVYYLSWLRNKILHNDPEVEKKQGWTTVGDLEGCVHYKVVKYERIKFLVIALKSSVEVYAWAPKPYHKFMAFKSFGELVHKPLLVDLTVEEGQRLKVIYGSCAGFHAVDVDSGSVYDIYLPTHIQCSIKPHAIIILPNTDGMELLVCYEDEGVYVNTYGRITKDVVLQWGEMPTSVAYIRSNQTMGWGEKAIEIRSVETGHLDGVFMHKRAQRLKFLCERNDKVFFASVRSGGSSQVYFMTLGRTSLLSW

[18] = molecular target: T1, Janus Kinase (JAK); remark: listed apart in the source

IC50 [1] [nM]	Stability [2] [µL/min]	Drug metabolism [3] [µL/min]	IC50 [4] [nM]	IC50 [5] [nM]	IC50 [6] [nM]	IC50 [7] [nM]	solubility thermodynamic [8]	T1/2 [9] [h]	Ratio IC50 [10]	Ratio IC50 [11]	IC50 [12] [nM]	inhibition [13]	T1/2 [14] [h]	K [15] [min⁻¹]	solubility [16]	inhibition [17] [%]	TDI [18]	Compound
4.5	42	5.5	3.3	0.5	22.7	7.1	10 to 20 µM											CCc1cc(O)ccc1-c1ccc2c(-c3nc4c([nH]3)CN(C(C)=O)CC4)n[nH]c2c1
277.8			58.8	60	816	418	0.5 µM	4.5										CCc1cc(O)ccc1-c1ccc2c(C(=O)Nc3ccc(C)nc3)n[nH]c2c1
9.1			40.9	7.5	796	125	14 µM											CCc1cc(O)ccc1-c1ccc2c(C(=O)NC)n[nH]c2c1
75.4			17.3	9.7	437	166												CCCc1cc(O)ccc1-c1ccc2c(-c3nc4ccccc4[nH]3)n[nH]c2c1
35	48	37	0.3	< 0.1	0.8	1.7												CCc1cc(O)c(F)cc1-c1ccc2c(-c3nc4c([nH]3)CCN(C(=O)c3ccc(F)cc3)C4)n[nH]c2c1
47.9		> 360	7.9	0.8	15.3	16.7		3.5										CCc1cc(O)c(F)cc1-c1ccc2c(-c3nc4ccccc4[nH]3)n[nH]c2c1
39.1	18	7.3	5.6	1.3	25.1	1.3												CCc1cc(O)ccc1-c1ccc2c(-c3nc4c([nH]3)CN(S(C)(=O)=O)CC4)n[nH]c2c1
									3	5								C[C@@H]1CCN(C(=O)CC#N)C[C@@H]1N(C)c1ncnc2[nH]ccc12
250.3			79.6	26.8	392	293												CC(C)c1cc(O)ccc1-c1ccc2c(-c3nc4ccccc4[nH]3)n[nH]c2c1
> 10000			> 10000	2760	> 10000	> 10000												CCc1cc(O)ccc1-c1ccc2c(C(=O)N(C)C)n[nH]c2c1
204.8		46																CCc1c(-c2ccc3c(-c4nc5ccccc5[nH]4)n[nH]c3c2)ccc(O)c1F
19.1			4.2	1.7	54.5	4.3	15 µM											CCc1cc(O)ccc1-c1ccc2c(C(N)=O)n[nH]c2c1
		17																CCc1cc(O)ccc1-c1ccc2c(-c3nc4c([nH]3)CCN(C(=O)c3cnc(N5CCCCC5)cn3)C4)n[nH]c2c1
10.4			0.8	0.9	4.6	0.8	4.1 µM											CCc1cc(O)ccc1-c1ccc2c(-c3ncc[nH]3)n[nH]c2c1
30.4	75	> 360	15.9	1.8	57.5	31												CCc1cc(O)c(F)cc1-c1ccc2c(-c3nc4c([nH]3)CN(Cc3ccccc3)CC4)n[nH]c2c1
	131	> 200	21.2	2.3	959	34.1	20 µg/mL				343	inactive	0.467	0.024				C[C@@H]1CCN(C(=O)N2CC[C@@H](S(=O)(=O)c3cccc(O)c3)C2)C[C@@H]1N(C)c1ncnc2[nH]ccc12
572.7			101	68.6	291	493												Oc1cccc(-c2ccc3c(-c4nc5ccccc5[nH]4)n[nH]c3c2)c1
10.5	35	49	2.2	0.4	9.1	8.3		6.5					1.9	0.006	Insoluble	> 85	Active	CCc1cc(O)ccc1-c1ccc2c(-c3nc4ccccc4[nH]3)n[nH]c2c1
	82	< 3.5	124	37.5	1630	139					27	inactive						C[C@@H]1CCN(C(=O)N2CCCC2)C[C@@H]1N(C)c1ncnc2[nH]ccc12
18.6	56	< 1.9	6.4	2.1	20.1	2.9	10 to 20 µM											CCc1cc(O)ccc1-c1ccc2c(-c3nc4c([nH]3)CN(C)CC4)n[nH]c2c1
